Active and inactive are the calls of the source. The calls are words filed in the database; no cut-off is given here.
Tests used:
[1] = Metal chelating activity assessed as compound-Al3+ complex formation by measuring shift in maximum absorption wavelength at 37.5 uM after 30 mins by UV-vis spectrophotometric method
Outline: (§1)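 UV absorption scanned from 200 to 600 nm after 30 min at room temperature in methanol. Compound and each metal salt (CuCl2, ZnCl2, AlCl3, FeSO4) were at 37.5 µM final. Spectra compared with and without metal.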

[2] = target: Amyloid-beta precursor protein (Homo sapiens) (UniProt P05067); test: Inhibition of amyloid beta (1 to 42) (unknown origin) self aggregation at 25 uM after 24 hrs by ThT-based fluorometric method relative to control
Chain of Amyloid-beta precursor protein (Homo sapiens) (P05067 whole entry): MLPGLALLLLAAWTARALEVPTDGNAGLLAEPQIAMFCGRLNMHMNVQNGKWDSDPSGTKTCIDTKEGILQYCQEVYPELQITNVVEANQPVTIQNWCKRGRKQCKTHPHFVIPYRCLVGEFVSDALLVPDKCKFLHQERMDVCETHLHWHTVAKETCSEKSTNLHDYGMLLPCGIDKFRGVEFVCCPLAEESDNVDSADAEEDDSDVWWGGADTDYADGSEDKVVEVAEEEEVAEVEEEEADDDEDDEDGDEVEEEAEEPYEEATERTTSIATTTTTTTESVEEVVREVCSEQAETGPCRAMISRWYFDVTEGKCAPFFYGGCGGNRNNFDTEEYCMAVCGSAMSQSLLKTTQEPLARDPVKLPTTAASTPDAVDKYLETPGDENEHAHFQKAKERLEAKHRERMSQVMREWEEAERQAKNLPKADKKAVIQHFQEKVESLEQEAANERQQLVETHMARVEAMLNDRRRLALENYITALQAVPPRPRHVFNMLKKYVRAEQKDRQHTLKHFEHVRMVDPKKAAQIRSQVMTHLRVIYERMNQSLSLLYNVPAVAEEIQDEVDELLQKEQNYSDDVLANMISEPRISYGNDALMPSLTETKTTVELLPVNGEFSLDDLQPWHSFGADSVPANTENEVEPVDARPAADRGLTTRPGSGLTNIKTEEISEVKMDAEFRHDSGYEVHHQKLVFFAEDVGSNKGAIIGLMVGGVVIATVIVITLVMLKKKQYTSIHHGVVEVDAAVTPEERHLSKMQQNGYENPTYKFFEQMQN
Outline: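 Aβ1-42 (25 µM final) incubated at 37 °C for 24 h ± compound in 50 mM phosphate buffer pH 7.4, with DMSO stocks diluted in buffer. Then 5 µM thioflavin T in 50 mM glycine-NaOH pH 8.5 was added and read at ex 446/em 490 nm. Run in triplicate. % inhibition = (1−IFi/IFc)×100 after background subtraction.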

Acetylcholinesterase [3] = target: T1, Acetylcholinesterase (Homo sapiens, UniProt P22303); test: Inhibition of human erythrocyte AChE induced amyloid beta (1 to 40) aggregation at 25 uM after 24 hrs by ThT-based fluorometric method relative to control
T1 sequence (P22303 whole entry): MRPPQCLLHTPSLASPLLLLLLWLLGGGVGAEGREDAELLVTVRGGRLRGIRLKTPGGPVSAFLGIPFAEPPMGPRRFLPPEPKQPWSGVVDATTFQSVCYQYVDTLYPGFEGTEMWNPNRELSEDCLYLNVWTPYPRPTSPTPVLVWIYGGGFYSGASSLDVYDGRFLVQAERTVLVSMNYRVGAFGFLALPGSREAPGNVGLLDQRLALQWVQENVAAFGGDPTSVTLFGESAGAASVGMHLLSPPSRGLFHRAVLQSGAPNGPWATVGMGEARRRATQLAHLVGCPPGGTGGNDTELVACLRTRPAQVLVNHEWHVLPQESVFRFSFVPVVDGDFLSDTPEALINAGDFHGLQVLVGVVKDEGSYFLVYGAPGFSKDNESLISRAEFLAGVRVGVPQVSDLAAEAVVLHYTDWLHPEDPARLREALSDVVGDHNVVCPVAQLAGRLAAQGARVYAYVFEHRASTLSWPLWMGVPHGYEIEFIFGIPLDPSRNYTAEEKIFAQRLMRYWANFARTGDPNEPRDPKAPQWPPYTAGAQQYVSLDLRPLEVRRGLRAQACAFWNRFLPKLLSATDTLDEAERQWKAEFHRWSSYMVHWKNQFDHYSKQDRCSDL
Outline: (§2)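 HFIP-pretreated Aβ1-40 (230 µM final) co-incubated 24 h at room temperature with human AChE (2.3 µM; Aβ/AChE 100:1) ± compound in sodium phosphate buffer pH 8.0. Then 5 µM thioflavin T in glycine-NaOH pH 8.5 was added and read at ex 446/em 490 nm. Triplicate. % inhibition calculated from fluorescence with/without inhibitor, each minus its blank (Aβ alone, AChE alone, Aβ+inhibitor).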

SH-SY5Y = test: Cytotoxicity against human SH-SY5Y cells assessed as reduction in cell viability up to 10 uM after 24 hrs by MTT assay; type: cell-based
Outline: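 SH-SY5Y cells grown in DMEM with 10% FBS at 37 °C, 5% CO2, seeded 4 × 10^4 cells/well and incubated 24 h. Compounds given at 1, 10 and 100 µM (1% DMSO final) for 24 h. MTT (5 mg/ml) added for 4 h, cells lysed overnight in DMF/SDS, absorbance read at 590 nm against control. Three independent experiments.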

[4] = target: Amyloid-beta precursor protein (Homo sapiens) (UniProt P05067); test: Inhibition of amyloid beta (1 to 42) (unknown origin) self-induced aggregation after 24 hrs by ThT-based fluorometric method
Outline: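 Aβ1-42 (25 µM final) incubated 24 h at 37 °C with or without compound (1-50 µM) in 50 mM phosphate buffer pH 7.4. Thioflavin T (5 µM in glycine-NaOH pH 8.5) then added, fluorescence read at ex 446/em 490 nm. Inhibition = (1-IFi/IFc)×100 after background subtraction. Run in triplicate.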

[5] = Metal chelating activity assessed as compound-Zn2+ complex formation by measuring shift in maximum absorption wavelength at 37.5 uM after 30 mins by UV-vis spectrophotometric method; outline: as §1
Acetylcholinesterase [6] = target: T1, Acetylcholinesterase; test: Inhibition of human erythrocyte AChE induced amyloid beta (1 to 40) aggregation after 24 hrs by ThT-based fluorometric method; outline: as §2
Acetylcholinesterase [7] = target: T1, Acetylcholinesterase; test: Inhibition of human erythrocyte AChE using acetylthiocholine iodide as substrate after 15 mins by Ellman's method
PC-12 = test: Neuroprotective activity against H2O2-induced cell injury in rat PC12 cells assessed as cell viability at 10 uM preincubated for 24 hrs followed by incubation with H2O2 for 2 hrs measured after 24 hrs by MTT assay (reference value: 43.9%); type: functional; details: read-out: Activity
Outline: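 PC12 cells in phenol-red-free DMEM with 10% FCS, plated at 10^5 cells/well. Cells preincubated 24 h with compound (1.0 or 10.0 µM; dissolved in 2% DMSO, diluted in PBS), then exposed to H2O2 100 µM for 2 h. Medium replaced; viability assessed 24 h later by MTT (4 h, 37 °C), lysis in DMF/SDS, A590.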

Mus musculus [8] = test: Reversal of scopolamine-induced memory impairment in po dosed Kunming mouse assessed as increase in step-down latency time administered 60 mins prior to training trial followed by scopolamine challenge at 30 mins post dose measured 24 hrs after training trial by passive avoidance test; type: functional, organism-based
Outline: (§3)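 Kunming mice, 18–22 g, six weeks old, either sex; 10 per group. Oral dosing 1 h before training (test compound 3.67, 7.33, 22 mg/kg; donepezil 5.0 mg/kg), scopolamine 3 mg/kg i.p. 30 min later. Training: 0.5 mA, 2 s foot shock on stepping off the block. Step-down latency measured 24 h later. Mean ± SEM.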

Acetylcholinesterase [9] = target: T2, Acetylcholinesterase (Rattus norvegicus, UniProt P37136); test: Inhibition of rat cortex homogenate AChE using acetylthiocholine iodide as substrate after 15 mins in presence of BuChE inhibitor iso-OMPA by Ellman's method
T2 sequence (P37136 whole entry): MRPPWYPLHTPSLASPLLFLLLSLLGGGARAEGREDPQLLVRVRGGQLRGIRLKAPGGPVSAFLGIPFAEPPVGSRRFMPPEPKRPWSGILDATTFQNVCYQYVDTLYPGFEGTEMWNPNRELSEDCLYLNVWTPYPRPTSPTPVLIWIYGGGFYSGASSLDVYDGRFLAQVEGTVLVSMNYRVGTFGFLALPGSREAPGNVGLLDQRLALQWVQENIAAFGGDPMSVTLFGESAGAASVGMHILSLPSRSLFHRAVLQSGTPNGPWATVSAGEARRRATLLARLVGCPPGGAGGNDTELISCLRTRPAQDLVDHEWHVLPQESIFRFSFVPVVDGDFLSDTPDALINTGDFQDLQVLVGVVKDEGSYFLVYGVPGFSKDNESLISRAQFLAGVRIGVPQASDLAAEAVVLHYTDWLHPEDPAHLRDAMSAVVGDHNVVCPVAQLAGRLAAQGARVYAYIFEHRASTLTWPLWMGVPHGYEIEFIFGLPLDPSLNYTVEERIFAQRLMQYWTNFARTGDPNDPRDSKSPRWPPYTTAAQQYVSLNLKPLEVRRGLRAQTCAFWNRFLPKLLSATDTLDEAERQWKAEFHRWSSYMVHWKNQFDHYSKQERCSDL

[10] = Metal chelating activity assessed as compound-Fe2+ complex formation by measuring shift in maximum absorption wavelength at 37.5 uM after 30 mins by UV-vis spectrophotometric method; outline: as §1
[11] = Metal chelating activity assessed as compound-Cu2+ complex formation by measuring red shift at 37.5 uM after 30 mins by UV-vis spectrophotometric method; outline: as §1
Mus musculus [12] = test: Reversal of scopolamine-induced memory impairment in Kunming mouse assessed as step-down latency time at 22 mg/kg, po administered 60 mins prior to training trial followed by scopolamine challenge at 30 mins post dose measured 24 hrs after training trial by passive avoidance test; type: functional; outline: as §3
[13] = Solubility of the compound in DMEM in presence of 10% FBS; type: physicochemical

With CCN(CCCCNC(=O)COc1ccc(-c2cc(=O)c3c(O)c(OC)c(OC)cc3o2)cc1)Cc1ccccc1OC the Activity [1] was “Active”, the inhibition [2] was 57.1% and the inhibition (Acetylcholinesterase [3]) was 32.7%. The Activity (SH-SY5Y) was “Non-Toxic”, the inhibition [4] was “Dose-dependent effect” and the Activity [5] was “inactive”. The inhibition (Acetylcholinesterase [6]) was “Dose-dependent effect”, the IC50 (Acetylcholinesterase [7]) was 39 nM and the viability at 10 µM (PC-12) was 82.7%. For the same compound, the Activity (Mus musculus [8]) was “Dose-dependent effect”, the IC50 (Acetylcholinesterase [9]) was 51 nM and the Activity [10] was “inactive”. The Activity [11] was “Active”, the Time (Mus musculus [12]) was 176.4 s and the solubility [13] was “Insoluble”.

From ChEMBL document CHEMBL4052630, “Design, synthesis and evaluation of scutellarein-O-acetamidoalkylbenzylamines as potential multifunctional agents for the treatment of Alzheimer's disease” (Eur J Med Chem, 2017)
